Screening data (PubChem)
Insulin prom act – TRM-6 insulin promoter activation; TRM-6 cells, insulin promoter eGFP reporter, imaging; plate-scaled: unstimulated 0, stimulated control 100; activation, % at 2 µM; hit rate 0.81% among 130,000;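 active means activation at 2 µM above a set limit, confirmed on inspection of the cell images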;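 further: share of cells whose green reporter signal exceeds an intensity cutoff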
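material = TRM-6 human fetal islet cells, insulin promoter–eGFP reporter | input = 1,000 TRM-6 cells seeded per well | benchmarks = stimulated versus unstimulated wells as plate controls | measured by = automated fluorescence imaging of paraformaldehyde-fixed, Hoechst-counterstained cells, green channel | schedule = compound exposure 48 h, 37 °C | reagent = tamoxifen at 0.75 µM added at seeding for reporter induction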
Of the large screens only hits and unclear results are named; the others gave an inactive call. This excerpt belongs to a sample that is enriched for hits.

Cc1ccc(N(C(=O)Cn2nnc(-c3ccccc3)n2)C(C(=O)NC2CCCCC2)c2ccccn2)cc1C (configuration not stated)	Insulin prom act 343.8
O=C(CSCc1ccc(Cl)cc1Cl)Nc1nccs1	none
CN(C)S(=O)(=O)c1ccc(C(=O)Nc2ccccc2F)cc1	none
CCOC(=O)c1ccccc1NC(=O)COc1cc(=O)n(CC)c2ccccc12	none
Nc1ccc(C#Cc2ccccc2)cc1	Insulin prom act 207
CCCOc1ccc2c(=O)c(-c3cc(C(=O)OC)oc3C)c(C)oc2c1	none
COC(=O)c1sccc1NC(=O)CN(C)NS(=O)(=O)c1ccc(F)cc1	none
COc1ccc(-c2nc(N)n(S(=O)(=O)c3ccc(C)cc3)n2)cc1	none
COc1ccc2c(=O)c(N3C(=O)c4ccccc4C3=O)coc2c1	none
CCOc1ccccc1NC1=C(Cl)C(=O)N(c2ccc(OC)cc2)C1=O	none
O=C(OCC#CCSc1nnc(-c2ccc([N+](=O)[O-])cc2)o1)c1cccs1	none
COc1ccc(C2NC(=O)NC(C)=C2C(C)=O)cc1 (configuration not stated)	none
CCNc1nc(NCC)nc(N(C)N)n1	none
COc1ccccc1OCC(=O)Nc1ccc(N2CCCCC2)cc1	none
O=C(CN1C(=O)c2cccc3cccc(c23)C1=O)N1CCOCC1	none
c1ccc(Oc2cc(-n3cccn3)ncn2)cc1	none
Cc1cc(=O)[nH]c(N/N=C/C2=C(N3CCOCC3)C(=C\c3ccc(Cl)cc3)/CC2)n1	none
CC1CCN(C(=O)CSc2nnc(Cc3cccn3C)n2-c2ccc(F)cc2)CC1	none
CCC(C)(C(=O)NC1CCCC1)N(C)C(=O)Cc1c[nH]c2ccccc12 (configuration not stated)	none
Cc1c(OCC(=O)OC(C)C)ccc2c3c(c(=O)oc12)CCC3	none
CC(C)Cc1cc(C(=O)N2CCCC(CCC(=O)N(C)CCc3ccccn3)C2)no1 (configuration not stated)	none
CC(=NCc1cccc(Cl)c1)c1nc(-c2ccco2)oc1O	none
CCOC(=O)c1ccc(NC(=O)Cn2ncc(Cl)c(Cl)c2=O)cc1	none
COC(=O)c1ccc(OC)c(CSc2nnc(-c3ccc(C(C)(C)C)cc3)o2)c1	Insulin prom act 508
O=C(CN1C(=O)c2cccc3cccc1c23)N1CCN(Cc2ccc3c(c2)OCO3)CC1	Insulin prom act 500.0
COC(=O)C1=C(C)N(c2cccc(C(C)=O)c2)C(=O)C1	Insulin prom act 475.0
CCCCNS(=O)(=O)c1ccc(OCC(=O)OC)cc1	none
O=C1OCCN1C(=O)[C@H]1[C@H](c2ccc([N+](=O)[O-])cc2)C(c2cccc(Cl)c2)=NN1c1ccccc1	Insulin prom act 273
CCN(CCCNC(=O)C1CCN(S(=O)(=O)N2CCOCC2)CC1)c1cccc(C)c1	none
Cc1ccc(C(=O)OCn2ncc(Cl)c(Cl)c2=O)cc1	Insulin prom act 194
O=S(=O)(NCc1cccnc1)c1ccc2c(c1)OCCO2	Insulin prom act 469
COC(=O)CCN(C(=O)c1ccc(OC(C)=O)cc1)c1ccccn1	Insulin prom act 75.7
CC1=CC(C)(C)n2c(O)c(N=N)c3cc(C)cc1c32	none
O=[N+]([O-])c1cc(CN2CCN(c3ccccc3)CC2)c(O)c2ncccc12	Insulin prom act 330.0
Cn1nc(C(=O)Nc2ccc(S(=O)(=O)N3CCCCC3)cc2)ccc1=O	none
Cc1cccc(S(=O)(=O)NCCC(=O)OCC(=O)Nc2ccc(C#N)cc2)c1	none
CC(c1ccccc1)N1CCc2[nH]c(=S)[nH]c(=O)c2C1 (configuration not stated)	none
Cc1ccc(-c2nnc(SCc3ccc(C#N)cc3)n2Cc2ccco2)cc1	none
CN(CC(=O)Nc1ccccc1C(=O)N1CCCC1)S(=O)(=O)c1ccc(Cl)cc1	none
CC(C)NC(=O)Cn1c(SCC(=O)c2ccc(F)cc2)nc2ccccc21	none
Cn1nnnc1SCC(=O)Nc1ccccc1[N+](=O)[O-]	none
CCCCn1c(CN(C)Cc2ccccc2)nc2c1c(=O)n(C)c(=O)n2C	none
CC1CCCN(C(C(=O)NC2CCCCC2)c2cc3c(cc2[N+](=O)[O-])OCO3)C1 (configuration not stated)	none
CC(Sc1nnnn1-c1ccccc1)C(=O)Nc1ccc(Cl)cn1 (configuration not stated)	none
CCC(=O)N1CCc2cc(S(=O)(=O)NCCCOC)ccc21	none
COC(=O)c1sc2ccccc2c1-n1cccc1C(=O)C(=O)Nc1ccc(Cl)cc1	none
COc1cc(C)nc(N2CCC(C(=O)NC3CCCCC3)CC2)n1	none
CCn1c(=O)cc(OCC(=O)NCc2ccc(C)o2)c2ccccc21	Insulin prom act 100
O=C(CCCC(=O)NCC1CCCO1)NCC1CCCO1 (configuration not stated)	Insulin prom act 256
O=S(=O)(c1cc(F)cc(F)c1)N1CCN(c2ncccn2)CC1	none
O=C(/C=C/c1ccc(N2CCCCC2)c([N+](=O)[O-])c1)c1ccc(O)cc1	none
Cc1ccc(S(=O)(=O)c2c(C)cc(C)nc2Cl)cc1	none
O=C(CSc1ncn[nH]1)NC1CCCc2ccccc21 (configuration not stated)	none
